Reference: ChEMBL document CHEMBL4765234 (J Med Chem, 2016)
≈ marks a conversion by molar mass, not a printed value. Calls of active or inactive are those of the source. The rule behind the calls is not given here.

What was measured:
[1] = biological target: T1, Free fatty acid receptor 1 (Homo sapiens, UniProt O14842); test: Agonist activity at human recombinant full length GPR40 overexpressed in human HEK293 cells assessed as increase in intracellular calcium level measured over 3 mins by calcium 4 dye based FLIPR assay; format: functional, cell-based
T1 sequence (O14842 whole entry): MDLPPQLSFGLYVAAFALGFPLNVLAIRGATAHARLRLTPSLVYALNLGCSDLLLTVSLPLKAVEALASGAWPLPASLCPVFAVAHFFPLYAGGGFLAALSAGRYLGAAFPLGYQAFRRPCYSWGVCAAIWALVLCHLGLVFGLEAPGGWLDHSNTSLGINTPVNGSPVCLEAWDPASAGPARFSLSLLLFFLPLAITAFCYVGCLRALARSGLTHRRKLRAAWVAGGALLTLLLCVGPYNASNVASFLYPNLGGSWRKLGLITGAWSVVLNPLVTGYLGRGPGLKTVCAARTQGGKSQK
Method in brief: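 HEK293 cells overexpressing hGPR40 (25K/well) were cultured overnight in DMEM/F12 with 0.2% FBS and geneticin. Compound was tested at 40 μM–0.1 nM final (20-point, 1% DMSO), and FLIPR fluorescence was read over 3 min.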

[2] = Dissociation constant, pKa2 of compound by potentiometric method; format: physicochemical
Method in brief: (§1)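 pKa values measured potentiometrically.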

[3] = Protein binding in plasma (unknown origin) by equilibrium dialysis method; format: ADME, cell-free; details: human, read-out: PPB
Method in brief: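 Plasma protein binding measured by equilibrium dialysis.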

[4] = biological target: T1, Free fatty acid receptor 1; test: Agonist activity at human recombinant full length GPR40 overexpressed in human HEK293 cells assessed as increase in inositol phosphate accumulation in presence of terbium cryptate-labeled anti IP1/d2-labelled IP1 measured after 120 mins by HTRF assay relative to AMG837; format: functional, cell-based; details: filed as agonist
Method in brief: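 HEK293 hGPR40 cells (20K/well) were cultured overnight, washed, and held in IP1 stimulation buffer. IP-1 was measured by competitive HTRF immunoassay with terbium cryptate anti-IP1 mAb and d2-labelled IP1.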

[5] = biological target: T1, Free fatty acid receptor 1; test: Displacement of [3H]-(S)-2-(6-((2',6'-dimethyl-4'-(3-(methylsulfonyl)propoxy)biphenyl-3-yl)methoxy)-2,3-dihydrobenzofuran-3-yl)acetic acid from human recombinant full-length GPR40 expressed in human HEK293 cell membrane assessed as residence time by radioligand competitive assay; format: cell membranes; details: filed as agonist
Method in brief: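 Residence time came from competitive association kinetics. [3H]-radioligand binding to human GPR40 HEK293 membranes (5 μg, rt, Tris/Ca/Mg/0.1% BSA buffer) was measured at time points over 0–3 h, with and without several concentrations of unlabeled test compound. Fits used association and dissociation rates of the radioligand from independent kinetic experiments.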

[6] = biological target: T1, Free fatty acid receptor 1; test: Agonist activity at human recombinant full-length Prolink-tagged GPR40 fused with EA-tagged beta-arrestin expressed in human HEK293 cells assessed as induction of beta-arrestin recruitment measured after 90 mins by beta-galactosidase based PathHunter assay; format: cell-based
Method in brief: (§2)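 PathHunter β-gal complementation. Cells were incubated overnight at 5000/well in medium with 1% heat-inactivated FBS. Compound was added as a 20-point 2-fold series from a top final of 100 μM (1% DMSO) for 90 min at 37 °C, followed by detection reagents and chemiluminescence read after 1 h at rt.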

[7] = biological target: Free fatty acid receptor 1 (Mus musculus) (UniProt Q76JU9); test: Agonist activity at GPR40 in mouse MIN6 cells assessed as induction of glucose-mediated insulin secretion incubated for 2 hrs by ELISA; format: cell-based
Chain of Free fatty acid receptor 1 (Mus musculus) (Q76JU9 whole entry, the tested form may be a part): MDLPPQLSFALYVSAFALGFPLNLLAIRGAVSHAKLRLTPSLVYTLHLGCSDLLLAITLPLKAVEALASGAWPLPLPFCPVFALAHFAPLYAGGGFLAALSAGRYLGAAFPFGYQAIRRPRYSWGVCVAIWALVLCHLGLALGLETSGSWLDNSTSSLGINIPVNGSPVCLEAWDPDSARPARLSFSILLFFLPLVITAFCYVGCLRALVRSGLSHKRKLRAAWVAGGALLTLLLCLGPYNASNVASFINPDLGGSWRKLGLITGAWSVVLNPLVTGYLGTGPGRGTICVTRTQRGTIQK
Method in brief: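 Glucose-dependent insulin secretion in mouse MIN6 cells or rat islet cells, scored as secretion above the glucose-alone level.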

[8] = biological target: Free fatty acid receptor 1 (Rattus norvegicus, UniProt Q8K3T4); test: Agonist activity at Prolink-tagged rat GPR40 fused with EA-tagged beta-arrestin expressed in human U2OS cells assessed as induction of beta-arrestin recruitment measured after 90 mins by beta-galactosidase based PathHunter assay; format: cell-based; method in brief: as §2
Chain of Free fatty acid receptor 1 (Rattus norvegicus, UniProt Q8K3T4) (Q8K3T4 whole entry, the tested form may be a part): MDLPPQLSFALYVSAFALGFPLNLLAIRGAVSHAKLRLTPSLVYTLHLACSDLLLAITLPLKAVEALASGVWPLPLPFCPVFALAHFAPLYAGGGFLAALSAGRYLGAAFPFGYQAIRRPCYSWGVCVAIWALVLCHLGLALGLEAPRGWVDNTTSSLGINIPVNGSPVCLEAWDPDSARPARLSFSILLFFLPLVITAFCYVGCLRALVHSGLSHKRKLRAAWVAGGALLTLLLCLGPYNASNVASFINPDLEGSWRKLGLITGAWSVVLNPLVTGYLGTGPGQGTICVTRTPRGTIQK

Mus musculus [9] = test: Hypoglycemic activity in Balb/c mouse assessed as effective dose causing reduction in blood glucose level administered orally 60 mins prior to glucose challenge measured for 60 mins by IPGTT; format: functional; details: po, 1 h
[10] = biological target: T1, Free fatty acid receptor 1; test: Displacement of [3H]-TAK-875 from human recombinant full-length GPR40 expressed in human HEK293 cell membrane incubated for 2 hrs by solid scintillation counting method; format: cell membranes; details: for Activity: filed as agonist
[11] = Dissociation constant, pKa1 of compound by potentiometric method; format: physicochemical; method in brief: as §1
[12] = biological target: Free fatty acid receptor 1 (Mus musculus) (UniProt Q76JU9); test: Agonist activity at Prolink-tagged mouse GPR40 fused with EA-tagged beta-arrestin expressed in human U2OS cells assessed as induction of beta-arrestin recruitment measured after 90 mins by beta-galactosidase based PathHunter assay relative to control; format: cell-based; details: filed as agonist; method in brief: as §2
Rattus norvegicus = test: Hypoglycemic activity in Zucker fatty diabetes mellitus rat model assessed as reduction in blood glucose level administered orally for 21 days and measured at 10 to 60 mins post glucose challenge on day 21 by OGTT; format: functional, organism-based; details: dose 0.03-1 mg/kg, time 21.0 day
[13] = Metabolic stability in human liver microsomes assessed as compound hydrolysis incubated for 30 mins by LC-MS/MS analysis; format: ADME, Microsome; details: read-out: Drug degradation
Method in brief: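 Incubated 30 min with mouse or human liver microsomes. Stability reported as % metabolized.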

[14] = biological target: T2, Peroxisome proliferator-activated receptor delta (Homo sapiens, UniProt Q03181); test: Agonist activity at human Gal4-fused PPARdelta LBD expressed in African green monkey CV1 cells cotransfected with pRL-SV40 plasmid measured after 24 hrs by luciferase reporter gene assay; format: cell-based, CV-1
T2 sequence (Q03181 whole entry): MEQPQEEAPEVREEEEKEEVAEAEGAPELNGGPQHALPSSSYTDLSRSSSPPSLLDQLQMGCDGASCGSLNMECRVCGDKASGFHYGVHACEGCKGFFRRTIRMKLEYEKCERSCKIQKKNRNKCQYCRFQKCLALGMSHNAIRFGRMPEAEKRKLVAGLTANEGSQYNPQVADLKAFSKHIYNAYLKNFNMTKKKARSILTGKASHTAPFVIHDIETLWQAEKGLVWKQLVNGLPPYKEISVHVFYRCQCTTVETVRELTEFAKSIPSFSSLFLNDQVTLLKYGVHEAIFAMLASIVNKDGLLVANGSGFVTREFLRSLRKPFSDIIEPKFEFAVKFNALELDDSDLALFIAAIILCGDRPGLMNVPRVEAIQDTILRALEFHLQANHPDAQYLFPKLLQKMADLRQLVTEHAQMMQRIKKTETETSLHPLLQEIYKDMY
Method in brief: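 CV1 African green monkey kidney cells were cotransfected, in DMEM with 5% charcoal-stripped FBS, with two plasmids: an SV40-driven Gal4 DBD–PPARα or PPARδ LBD hybrid, and a 5×Gal4-element firefly luciferase reporter. Cells were replated at 15000/well for 4 h, then exposed to 0.17 nM–10 μM in half-log steps for 24 h. Luciferase was read, normalized to maximum from 10 μM reference agonist, and fit by a 4-parameter model.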

[15] = Lipophilicity, logP of compound; format: physicochemical; details: octanol/water
Mus musculus [16] = test: Hypoglycemic activity in Balb/c mouse assessed as increase in insulin secretion at 0.03 to 3 mg/kg, po administered 60 mins prior to glucose challenge and measured at 3 to 7 mins by IPGTT; format: functional, organism-based; details: dose 0.03-3 mg/kg
[17] = Aqueous solubility of the compound at pH 7.4; format: physicochemical; details: buffer
[18] = biological target: Voltage-gated inwardly rectifying potassium channel KCNH2 (Homo sapiens, UniProt Q12809); test: Inhibition of human ERG
Chain of Voltage-gated inwardly rectifying potassium channel KCNH2 (Q12809 whole entry): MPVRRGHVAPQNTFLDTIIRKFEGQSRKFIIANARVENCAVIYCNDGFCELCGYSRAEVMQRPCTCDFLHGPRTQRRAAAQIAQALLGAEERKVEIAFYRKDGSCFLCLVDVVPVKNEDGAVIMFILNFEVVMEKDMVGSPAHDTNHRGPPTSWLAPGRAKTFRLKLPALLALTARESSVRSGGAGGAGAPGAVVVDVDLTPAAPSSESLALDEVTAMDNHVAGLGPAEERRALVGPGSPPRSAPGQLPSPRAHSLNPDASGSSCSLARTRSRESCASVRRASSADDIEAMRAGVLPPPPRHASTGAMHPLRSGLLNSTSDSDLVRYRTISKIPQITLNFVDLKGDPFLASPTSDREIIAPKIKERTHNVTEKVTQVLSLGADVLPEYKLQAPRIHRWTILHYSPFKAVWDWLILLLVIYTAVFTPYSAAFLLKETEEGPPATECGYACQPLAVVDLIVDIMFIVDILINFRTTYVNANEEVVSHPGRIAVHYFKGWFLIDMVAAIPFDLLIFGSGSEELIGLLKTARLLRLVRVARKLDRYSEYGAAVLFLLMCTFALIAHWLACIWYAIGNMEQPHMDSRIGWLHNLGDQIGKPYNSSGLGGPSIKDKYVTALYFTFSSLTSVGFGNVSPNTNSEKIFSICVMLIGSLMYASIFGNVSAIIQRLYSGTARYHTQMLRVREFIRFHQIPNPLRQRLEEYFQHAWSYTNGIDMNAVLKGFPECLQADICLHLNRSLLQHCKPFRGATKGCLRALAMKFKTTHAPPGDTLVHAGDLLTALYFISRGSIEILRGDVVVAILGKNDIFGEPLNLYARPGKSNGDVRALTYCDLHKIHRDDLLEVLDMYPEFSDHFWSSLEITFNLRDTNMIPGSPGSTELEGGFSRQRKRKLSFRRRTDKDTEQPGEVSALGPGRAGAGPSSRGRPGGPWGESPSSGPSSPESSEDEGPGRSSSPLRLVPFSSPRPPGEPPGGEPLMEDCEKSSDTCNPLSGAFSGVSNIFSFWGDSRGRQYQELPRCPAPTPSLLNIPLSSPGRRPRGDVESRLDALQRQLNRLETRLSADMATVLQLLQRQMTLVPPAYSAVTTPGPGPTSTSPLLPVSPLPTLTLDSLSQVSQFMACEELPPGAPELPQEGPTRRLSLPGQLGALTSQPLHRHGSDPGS

[19] = Clearance in human liver microsomes by LC-MS/MS analysis; format: ADME, Microsome
Mus musculus [20] = test: Agonist activity at GPR40 in Balb/c mouse assessed as increase in GLP-1 levels in blood at 30 mg/kg, po measured at 15 to 180 mins by ELISA; format: functional, organism-based; details: filed as agonist, time lower […], time upper 180.0 min
[21] = Solubility of the compound in 0.01 N HCl; format: physicochemical

Row | SMILES | EC50 [1] [nM] | pKa [2] | fraction unbound [3] | Emax [4] [%] | TIME [5] [h] | EC50 [6] [nM] | EC50 [8] [nM] | ED90 (Mus musculus [9]) [mg/kg] | Ki [10] [nM] | pKa [11] | Emax [12] [%] | Activity (Rattus norvegicus) | metabolised at 0.5 h [13] [%] | EC50 [14] [nM] | logP [15] | Activity ([7]; filed as agonist) | Activity (Mus musculus [16]) | solubility [17] [µM] | IC50 [18] [nM] | CLH [19] [h⁻¹] | other results
1 | O=C(O)CCc1ccc(OCc2ccc(CN3CCC4(C=Cc5ccccc54)CC3)cc2)cc1F | 180 | 7.7 | < 0.01 | 282 | 0.2 | 340 | 160 | > 100 | 68 | 3.9 | 127 |  |  |  |  |  |  |  |  |  | Activity [7]: inactive
2 | CC#C[C@@H](CC(=O)O)c1ccc(OCc2ccc(CN3CCC4(C=Cc5ccccc54)CC3)cc2)cc1 [LY2881835] |  | 8.1 | < 0.01 | 162 | 2 |  |  | 0.58 |  | 4.1 | 133 | Dose-dependent effect | 38 | > 10000 | 4.9 | Active | Active | 61 (≈ 30 µg/mL) | > 10000 | 0.033 | Activity [10]: Dose-dependent effect; Activity (Mus musculus [20]): Active; solubility [21]: 13 µg/mL (≈ 26.4 µM)
3 | CC#C[C@@H](CC(=O)O)c1ccc(OCc2ccc(CN3CCCc4cccc(OC)c43)s2)cc1 |  | 6 | < 0.01 |  |  | 7 | 3 | 5 |  | 3.4 | 137 | Dose-dependent effect | 24 | > 10000 | 5.2 |  | Active | > 100 | > 10000 | 0.0048 | Activity [10]: Dose-dependent effect; Activity (Mus musculus [20]): Active; solubility [21]: 46 µg/mL (≈ 96.7 µM)
4 | CC#C[C@@H](CC(=O)O)c1ccc(OCc2ccc(CN3CCC4(CC3)CN(C)c3ccccc34)cc2)cc1 | 55 | 8.3 | < 0.01 | 268 | 0.783 | 56 | 5.5 | 11.7 | 11 | 4.3 | 131 |  |  |  |  | Active |  |  |  |  | 
5 | CC#C[C@@H](CC(=O)O)c1ccc(OCc2ccc(CN3CCC4(C=Cc5ccccc54)CC3)s2)cc1 | 12 | 7.4 | < 0.01 | 145 | 0.667 | 5.3 | 0.93 | 3.67 | 4.8 | 4.2 | 119 |  |  |  |  | Active |  |  |  |  | 
6 | CC#C[C@@H](CC(=O)O)c1ccc(OCc2ccc(CN3CCC4(CCc5ccccc54)CC3)cc2)cc1 | 19 | 8.6 | < 0.01 | 249 | 1.1 | 11 | 1.3 | 22 | 4.6 | 4.6 | 135 |  |  |  |  | Active |  |  |  |  | 
7 | CC#C[C@@H](CC(=O)O)c1ccc(OCc2ccc(CN3CCC4(CCc5ccccc54)CC3)s2)cc1 | 8 | 7.9 | < 0.01 | 132 | 1.03 | 7.9 | 1.7 | 5.6 | 8.2 | 3.4 | 126 | Dose-dependent effect | 44 | > 10000 | 5 | Active | Active | 89 (≈ 44.5 µg/mL) | > 10000 | 0.109 | Activity [10]: Dose-dependent effect; Activity (Mus musculus [20]): Active; solubility [21]: 55 µg/mL (≈ 110 µM)
8 | O=C(O)C[C@@H](c1ccc(OCc2ccc3nc(-c4ccccc4)nn3c2)cc1)c1ccon1 | 14 |  | < 0.01 | 124 | 0.367 | 600 | 14000 | > 100 | 79 | 1.9 | 98 |  |  |  |  |  |  |  |  |  | Activity [7]: inactive
